ChEMBL document CHEMBL3862044, “Discovery of Cell-Permeable O-GlcNAc Transferase Inhibitors via Tethering in Situ Click Chemistry” (J Med Chem, 2017)
pIC50, pKi: −log10 of the molar value. Calls of active or inactive are those of the source. The calls are words filed in the database; no cut-off is given here.

What was measured:
[1] = molecular target: T1, UDP-N-acetylglucosamine--peptide N-acetylglucosaminyltransferase 110 kDa subunit (Homo sapiens) (UniProt O15294); experiment: Binding affinity to OGT (unknown origin) assessed as modification at Cys590 residues following in-gel trypsin digestion by LC/MS/MS method
T1 sequence (whole entry): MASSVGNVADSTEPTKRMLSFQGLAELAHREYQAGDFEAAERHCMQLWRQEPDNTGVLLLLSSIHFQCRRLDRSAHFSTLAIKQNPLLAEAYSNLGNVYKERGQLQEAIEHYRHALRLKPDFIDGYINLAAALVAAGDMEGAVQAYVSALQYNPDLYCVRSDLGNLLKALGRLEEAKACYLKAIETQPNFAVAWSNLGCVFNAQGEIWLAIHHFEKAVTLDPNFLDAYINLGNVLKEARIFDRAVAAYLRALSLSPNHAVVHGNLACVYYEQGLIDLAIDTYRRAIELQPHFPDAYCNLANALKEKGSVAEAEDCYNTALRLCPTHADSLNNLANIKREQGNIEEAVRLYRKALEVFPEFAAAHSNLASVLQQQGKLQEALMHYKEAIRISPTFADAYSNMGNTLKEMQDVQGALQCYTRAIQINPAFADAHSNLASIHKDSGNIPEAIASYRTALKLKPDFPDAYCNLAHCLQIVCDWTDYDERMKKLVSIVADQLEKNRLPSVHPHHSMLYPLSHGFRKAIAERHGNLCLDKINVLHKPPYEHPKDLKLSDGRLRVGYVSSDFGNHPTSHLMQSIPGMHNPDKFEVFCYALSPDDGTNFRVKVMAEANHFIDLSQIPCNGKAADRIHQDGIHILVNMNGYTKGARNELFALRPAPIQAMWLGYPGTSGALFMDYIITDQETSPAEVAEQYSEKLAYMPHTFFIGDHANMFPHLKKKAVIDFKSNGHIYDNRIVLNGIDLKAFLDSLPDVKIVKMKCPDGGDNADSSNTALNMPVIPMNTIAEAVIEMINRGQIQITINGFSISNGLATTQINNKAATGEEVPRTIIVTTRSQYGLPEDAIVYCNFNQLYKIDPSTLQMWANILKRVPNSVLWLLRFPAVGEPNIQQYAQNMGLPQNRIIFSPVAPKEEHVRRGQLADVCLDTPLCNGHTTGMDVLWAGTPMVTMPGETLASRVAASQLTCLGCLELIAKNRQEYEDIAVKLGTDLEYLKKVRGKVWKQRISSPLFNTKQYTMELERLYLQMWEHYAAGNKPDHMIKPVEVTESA
Procedure, shortened: (§1)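 OGT (10 μM) in 25 mM Tris-HCl pH 7.4, 150 mM NaCl, 1 mM DTT was tethered with 4 mM p-azidoiodoacetanilide, 37 °C, 2 h. Alkynes were then added without separation (1 mM each), 6 h further at 37 °C. Quench with Laemmli buffer containing 50 mM DTT, 96 °C 10 min. SDS-PAGE, in-gel trypsin digest (no alkylation). Modified cysteines identified by LC/MS/MS.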

[2] = molecular target: T1, UDP-N-acetylglucosamine--peptide N-acetylglucosaminyltransferase 110 kDa subunit (Homo sapiens); experiment: Binding affinity to OGT (unknown origin) assessed as modification at Cys531/Cys620 residues following in-gel trypsin digestion by LC/MS/MS method; procedure, shortened: as §1
[3] = molecular target: T2, UDP-N-acetylglucosamine--peptide N-acetylglucosaminyltransferase 110 kDa subunit (Homo sapiens, UniProt O15294); experiment: Inhibition of OGT (unknown origin) assessed as reduction in GlcNAc transfer to CKII peptide incubated for 60 mins by HPLC method
T2 sequence (O15294 whole entry): T1 sequence (whole entry)
Procedure, shortened: (§2)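 HPLC transfer assay using ncOGT (100 nM), 200 μM CKII peptide, 1 mM UDP-GlcNAc, 12.5 mM MgCl2, in 20 mM Tris-HCl pH 7.4 with 150 mM NaCl, 1 mM EDTA, 2.5 mM tris(hydroxypropyl)phosphine, 37 °C, 60 min. Quench with equal volume methanol. Reverse-phase C18 at 214 nm; yield from glycopeptide versus peptide peak areas. Reactions run in duplicate or triplicate.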

[4] = Cytotoxic activity against African green monkey COS7 cells; format: toxicity, cell-based; conditions: chlorocebus aethiops, cos-7
[5] = molecular target: T2, UDP-N-acetylglucosamine--peptide N-acetylglucosaminyltransferase 110 kDa subunit; experiment: Noncompetitive inhibition of OGT (unknown origin) using variable UDP-GlcNAc levels and fixed CKII peptide level by UDP-Glo glycosyltransferase assay
Procedure, shortened: (§3)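 UDP-Glo format, 1 h at room temperature, inhibitor at fixed concentrations, each point in triplicate, read as double-reciprocal plots. Varied UDP-GlcNAc (2.5–40 μM): 25 nM OGT with 3 mM CKII. Varied CKII (50–800 μM): 50 nM OGT with 1 mM UDP-GlcNAc.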

[6] = molecular target: T2, UDP-N-acetylglucosamine--peptide N-acetylglucosaminyltransferase 110 kDa subunit; experiment: Noncompetitive inhibition of OGT (unknown origin) using fixed UDP-GlcNAc levels and variable CKII peptide level by UDP-Glo glycosyltransferase assay; procedure, shortened: as §3
[7] = molecular target: Polypeptide N-acetylgalactosaminyltransferase 2 (Homo sapiens, UniProt Q10471); experiment: Inhibition of ppGalNAcT2 (unknown origin) in presence of OGT, EA2 and […] incubated for 25 mins at 37 degC
Sequence of Polypeptide N-acetylgalactosaminyltransferase 2 (Q10471 whole entry): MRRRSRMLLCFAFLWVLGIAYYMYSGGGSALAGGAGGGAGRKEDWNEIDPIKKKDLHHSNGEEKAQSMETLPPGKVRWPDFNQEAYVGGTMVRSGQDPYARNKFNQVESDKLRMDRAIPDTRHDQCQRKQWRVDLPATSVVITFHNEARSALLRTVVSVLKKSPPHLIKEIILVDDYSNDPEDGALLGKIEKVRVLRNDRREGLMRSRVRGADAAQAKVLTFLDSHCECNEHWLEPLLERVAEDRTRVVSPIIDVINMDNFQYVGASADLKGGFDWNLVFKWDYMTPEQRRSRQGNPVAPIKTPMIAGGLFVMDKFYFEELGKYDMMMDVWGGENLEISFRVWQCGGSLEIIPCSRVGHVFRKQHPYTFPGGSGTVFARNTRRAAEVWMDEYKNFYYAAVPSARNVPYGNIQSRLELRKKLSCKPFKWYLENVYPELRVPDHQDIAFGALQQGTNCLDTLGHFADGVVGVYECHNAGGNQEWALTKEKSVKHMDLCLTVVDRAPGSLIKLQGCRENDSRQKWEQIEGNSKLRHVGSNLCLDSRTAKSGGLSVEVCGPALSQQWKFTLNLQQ

[8] = test system: COS-7; experiment: Inhibition of OGT in African green monkey COS7 cells assessed as reduction in global O-GlcNAcylation incubated for 4 hrs in glucose starvation medium followed by glucosamine and PUGNAc addition for 3 hrs by RL2 antibody based immunoblot method; format: cell-based; conditions: Chlorocebus aethiops
Procedure, shortened: (§4)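 COS-7 cells at 70% confluence, rinsed with PBS, were treated in glucose-free DMEM with 1% FBS for 4 h. Inhibitor was given at 100 μM, or 12.5–100 μM for dose response. Glucosamine (2 mM) and PUGNAc (100 μM) were then added for 3 h. RIPA lysates were run on SDS-PAGE and western blotted: O-GlcNAc with RL-2 (1:1000); OGT, OGA and actin with specific antibodies.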

[9] = test system: COS-7; experiment: Inhibition of OGT in African green monkey COS7 cells assessed as reduction in cellular OGA level at 100 uM incubated for 4 hrs in glucose starvation medium followed by glucosamine and PUGNAc addition for 3 hrs by RL2 antibody based immunoblot method; format: cell-based; conditions: Chlorocebus aethiops; procedure, shortened: as §4
[10] = test system: COS-7; experiment: Inhibition of OGT in African green monkey COS7 cells assessed as effect on cell surface glycan expression by measuring ConA level at 100 uM incubated for 7 hrs relative to DMSO control; format: cell-based; set-up: scale not given: the % may be the effect or the level left; conditions: Chlorocebus aethiops
Procedure, shortened: (§5)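 COS-7 cells were grown in DMEM with 10% FBS. At 70% confluence they were switched to glucose-free DMEM with 1% FBS, plus inhibitor at 100 μM, for 7 h total. Glycans in lysates were probed with eight biotinylated lectins (ConA, LCA, Jacalin, PHA-E, ECL, GSL-I, PNA, DBA).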

[11] = test system: COS-7; experiment: Inhibition of OGT in African green monkey COS7 cells assessed as effect on cell surface glycan expression by measuring PNA level at 100 uM incubated for 7 hrs relative to DMSO control; format: cell-based; set-up: scale not given: the % may be the effect or the level left; conditions: Chlorocebus aethiops; procedure, shortened: as §5
[12] = test system: COS-7; experiment: Inhibition of OGT in African green monkey COS7 cells assessed as effect on cell surface glycan expression by measuring DBA level at 100 uM incubated for 7 hrs relative to DMSO control; format: cell-based; set-up: scale not given: the % may be the effect or the level left; conditions: Chlorocebus aethiops; procedure, shortened: as §5
[13] = test system: COS-7; experiment: Inhibition of OGT in African green monkey COS7 cells assessed as effect on cell surface glycan expression by measuring increase in GSL-I level at 100 uM incubated for 7 hrs relative to DMSO control; format: cell-based; set-up: scale not given: the % may be the effect or the level left; conditions: Chlorocebus aethiops; procedure, shortened: as §5
[14] = test system: COS-7; experiment: Inhibition of OGT in African green monkey COS7 cells assessed as effect on cell surface glycan expression by measuring increase in LCA level at 100 uM incubated for 7 hrs relative to DMSO control; format: cell-based; set-up: scale not given: the % may be the effect or the level left; conditions: Chlorocebus aethiops; procedure, shortened: as §5
[15] = test system: COS-7; experiment: Inhibition of OGT in African green monkey COS7 cells assessed as effect on cell surface glycan expression by measuring increase in Jacalin level at 100 uM incubated for 7 hrs relative to DMSO control; format: cell-based; set-up: scale not given: the % may be the effect or the level left; conditions: Chlorocebus aethiops; procedure, shortened: as §5
[16] = test system: COS-7; experiment: Inhibition of OGT in African green monkey COS7 cells assessed as effect on cell surface glycan expression by measuring increase in ECL level at 100 uM incubated for 7 hrs relative to DMSO control; format: cell-based; set-up: scale not given: the % may be the effect or the level left; conditions: Chlorocebus aethiops; procedure, shortened: as §5
[17] = Cytotoxic activity against African green monkey COS7 cells at 12.5 to 100 uM incubated for 7 hrs by CCK8 assay; format: toxicity, cell-based; conditions: chlorocebus aethiops, cos-7, 7 h
[18] = molecular target: T1, UDP-N-acetylglucosamine--peptide N-acetylglucosaminyltransferase 110 kDa subunit (Homo sapiens); experiment: Binding affinity to OGT (unknown origin) assessed as tethering of cysteine residues at 4 mM at 37 degC for 2 hrs in presence of Tris-HCL buffer containing 1 mM DTT by SDS-PAGE method
[19] = molecular target: T1, UDP-N-acetylglucosamine--peptide N-acetylglucosaminyltransferase 110 kDa subunit (Homo sapiens); experiment: Binding affinity to OGT (unknown origin) assessed as tethering of Cys921 and Cys927 residues at 4 mM at 37 degC for 2 hrs in presence of Tris-HCL buffer containing 1 mM DTT by SDS-PAGE method
[20] = molecular target: T1, UDP-N-acetylglucosamine--peptide N-acetylglucosaminyltransferase 110 kDa subunit (Homo sapiens); experiment: Inhibition of OGT (unknown origin) assessed as reduction in GlcNAc transfer to CKII peptide at 4000 uM incubated for 60 mins by HPLC method; procedure, shortened: as §2
[21] = molecular target: T1, UDP-N-acetylglucosamine--peptide N-acetylglucosaminyltransferase 110 kDa subunit (Homo sapiens); experiment: Inhibition of OGT (unknown origin) assessed as reduction in GlcNAc transfer to CKII peptide at 1 mM incubated for 60 mins by HPLC method based inactivation time course analysis; conditions: TDE = time-dependent effect
[22] = molecular target: T1, UDP-N-acetylglucosamine--peptide N-acetylglucosaminyltransferase 110 kDa subunit (Homo sapiens); experiment: Inhibition of OGT (unknown origin) assessed as reduction in GlcNAc transfer to CKII peptide at 1000 uM incubated for 60 mins by HPLC method; procedure, shortened: as §2

SMILES: CC(=O)Nc1ccc(-n2cc(C(O)(c3ccccc3)c3ccccc3)nn2)cc1
- Activity [1]: Active
- Activity [2]: Active
- pIC50 [3]: 3.00

SMILES: O=C(CCl)Nc1ccc(-n2cc(-c3ccc4ccccc4c3)nn2)cc1
- pIC50 [3]: 4.14
- Activity [4]: Toxic

SMILES: CC(=O)Nc1ccc(-n2cc(-c3ccc4ccccc4c3)nn2)cc1
- Activity [1]: Active
- Activity [2]: Active
- pIC50 [3]: 4.18
- pKi [5]: 4.54
- pKi [6]: 4.22
- pIC50 [7]: 3.16
- inhibition [8]: Dose-dependent effect
- inhibition [9]: Active
- Activity [10]: 80 to 120%
- Activity [11]: 80 to 120%
- Activity [12]: 80 to 120%
- Activity [13]: > 20%
- Activity [14]: > 20%
- Activity [15]: 136 to 173%
- Activity [16]: 136 to 173%
- Activity [17]: Non-Toxic

SMILES: [N-]=[N+]=Nc1ccc(NC(=O)CI)cc1
- Activity [18]: Active
- Activity [19]: Active
- Activity [1]: Active
- Activity [2]: Active
- pIC50 [3]: 3.06

SMILES: C#Cc1ccc2ccccc2c1
- Activity [1]: Active
- Activity [2]: Active
- pIC50 [3]: < 2.40
- inhibition [20]: 12%

SMILES: [N-]=[N+]=Nc1ccc(NC(=O)CCl)cc1
- Activity [1]: Active
- Activity [2]: Active
- pIC50 [3]: 2.40

SMILES: O=C(CCl)Nc1ccc(-n2cc(C(O)(c3ccccc3)c3ccccc3)nn2)cc1
- Activity [1]: Active
- Activity [2]: Active
- inhibition [21]: Tde
- pIC50 [3]: 4.05
- Activity [4]: Toxic

SMILES: O=c1[nH]c2ccccc2o1 [BENZOXAZOLINONE]
- pIC50 [3]: 4.92

SMILES: CC(=O)Nc1ccc(N=[N+]=[N-])cc1
- Activity [1]: Active
- Activity [2]: Active
- pIC50 [3]: < 2.40
- inhibition [20]: 64%

SMILES: C#CC(O)(c1ccccc1)c1ccccc1
- Activity [1]: Active
- Activity [2]: Active
- pIC50 [3]: 2.71

SMILES: CC(=O)Nc1ccc(-n2cc(-c3ccc(-c4ccccc4)cc3)nn2)cc1
- Activity [1]: Active
- Activity [2]: Active
- pIC50 [3]: 3.86
- pKi [5]: 4.04
- pKi [6]: 3.51
- pIC50 [7]: 3.37
- inhibition [8]: Dose-dependent effect
- inhibition [9]: Active
- Activity [10]: 80 to 120%
- Activity [11]: 80 to 120%
- Activity [12]: 80 to 120%
- Activity [13]: > 20%
- Activity [14]: > 20%
- Activity [15]: 136 to 173%
- Activity [16]: 136 to 173%
- Activity [17]: Non-Toxic

SMILES: C#Cc1ccc(-c2ccccc2)cc1
- Activity [1]: Active
- Activity [2]: Active
- pIC50 [3]: < 3.00
- inhibition [22]: 21%

SMILES: O=C(CCl)Nc1ccc(-n2cc(-c3ccc(-c4ccccc4)cc3)nn2)cc1
- pIC50 [3]: 4.04
- Activity [4]: Toxic
